In ChEMBL document CHEMBL1148824, “Quinazolinone derivatives as orally available ghrelin receptor antagonists for the treatment of diabetes and obesity” (J Med Chem, 2007):
In brackets after ≈: the same amount, converted by molar mass.

Assays:
Ghrelin receptor = Ghrelin receptor (Ovis aries, UniProt Q8MHZ5); assay: Displacement of [125I]ghrelin from ovine recombinant GHSR1a expressed in HEK293F cells after 6 hrs by scintillation proximity assay; assay type: cell-based
[1] = biological target: T1, Growth hormone secretagogue receptor type 1 (Homo sapiens, UniProt Q92847); assay: Antagonist activity at human recombinant GHSR1a expressed in HEK293F cells by [35S]GTP-gamma-S binding assay; assay type: functional, cell-based
T1 sequence (Q92847 whole entry): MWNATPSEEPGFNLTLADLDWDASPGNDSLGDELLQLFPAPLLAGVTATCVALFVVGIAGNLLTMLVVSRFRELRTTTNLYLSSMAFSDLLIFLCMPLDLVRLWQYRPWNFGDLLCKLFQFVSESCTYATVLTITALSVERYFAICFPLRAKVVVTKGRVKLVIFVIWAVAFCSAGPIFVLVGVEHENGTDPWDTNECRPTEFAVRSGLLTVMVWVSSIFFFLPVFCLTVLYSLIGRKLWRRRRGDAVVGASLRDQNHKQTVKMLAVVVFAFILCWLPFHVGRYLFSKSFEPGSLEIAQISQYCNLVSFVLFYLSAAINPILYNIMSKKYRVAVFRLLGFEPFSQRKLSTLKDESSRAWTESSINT
In short: (§1)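 Functional read-out as GTPγS binding to membranes from HEK293F cells overexpressing recombinant GHS-R1a; values are the mean of at least two replicates.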

[2] = biological target: T1, Growth hormone secretagogue receptor type 1; assay: Agonist activity at human recombinant GHSR1a expressed in HEK293F cells assessed as stimulation of [35S]GTP-gamma-S binding relative to ghrelin; assay type: functional, cell-based; in short: as §1
[3] = Cmax in Wistar rat at 3 mg/kg, po; assay type: ADME, organism-based; parameters: dose 3 mg/kg, route oral; conditions: in vivo
In short: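 Wistar rat pharmacokinetic screen; single oral dose of 3 mg/kg in PEG400/methanesulfonic acid (80:20) vehicle; plasma exposure measured.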

[4] = Aqueous solubility at pH 7.2; assay type: physicochemical
Cytochrome P450 2D6 = Cytochrome P450 2D6 (Homo sapiens, UniProt P10635); assay: Inhibition of CYP2D6; assay type: ADME
Sequence of Cytochrome P450 2D6 (P10635 whole entry): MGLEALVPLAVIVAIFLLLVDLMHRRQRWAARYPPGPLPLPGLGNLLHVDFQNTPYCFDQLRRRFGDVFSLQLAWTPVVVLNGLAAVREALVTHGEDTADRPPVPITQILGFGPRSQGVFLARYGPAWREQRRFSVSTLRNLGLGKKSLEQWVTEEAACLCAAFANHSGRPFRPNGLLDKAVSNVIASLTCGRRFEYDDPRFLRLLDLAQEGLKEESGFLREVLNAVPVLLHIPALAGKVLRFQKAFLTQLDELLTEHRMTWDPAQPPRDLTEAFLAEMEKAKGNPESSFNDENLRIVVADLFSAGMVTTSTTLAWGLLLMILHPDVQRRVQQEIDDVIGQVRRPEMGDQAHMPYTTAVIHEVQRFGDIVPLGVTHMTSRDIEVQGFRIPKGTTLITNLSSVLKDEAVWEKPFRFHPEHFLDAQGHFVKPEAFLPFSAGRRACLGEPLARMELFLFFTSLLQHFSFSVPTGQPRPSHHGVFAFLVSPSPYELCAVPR

[5] = biological target: T2, 5-hydroxytryptamine receptor 2C (Homo sapiens, UniProt P28335); assay: Displacement of […] from 5HT2c receptor
T2 sequence (P28335 whole entry): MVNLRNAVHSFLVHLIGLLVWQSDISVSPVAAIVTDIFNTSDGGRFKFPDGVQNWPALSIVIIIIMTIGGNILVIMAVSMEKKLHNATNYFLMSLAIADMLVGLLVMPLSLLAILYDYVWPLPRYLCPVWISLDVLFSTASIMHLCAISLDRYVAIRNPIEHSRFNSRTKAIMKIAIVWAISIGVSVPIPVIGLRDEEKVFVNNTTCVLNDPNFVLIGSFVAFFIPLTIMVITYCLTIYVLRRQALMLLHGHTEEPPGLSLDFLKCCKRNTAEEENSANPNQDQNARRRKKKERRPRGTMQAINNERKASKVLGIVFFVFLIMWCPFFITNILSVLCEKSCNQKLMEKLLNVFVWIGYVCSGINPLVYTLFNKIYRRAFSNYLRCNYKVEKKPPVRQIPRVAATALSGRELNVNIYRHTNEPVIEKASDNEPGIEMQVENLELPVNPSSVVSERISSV

Sequence of Ghrelin receptor (Q8MHZ5 whole entry): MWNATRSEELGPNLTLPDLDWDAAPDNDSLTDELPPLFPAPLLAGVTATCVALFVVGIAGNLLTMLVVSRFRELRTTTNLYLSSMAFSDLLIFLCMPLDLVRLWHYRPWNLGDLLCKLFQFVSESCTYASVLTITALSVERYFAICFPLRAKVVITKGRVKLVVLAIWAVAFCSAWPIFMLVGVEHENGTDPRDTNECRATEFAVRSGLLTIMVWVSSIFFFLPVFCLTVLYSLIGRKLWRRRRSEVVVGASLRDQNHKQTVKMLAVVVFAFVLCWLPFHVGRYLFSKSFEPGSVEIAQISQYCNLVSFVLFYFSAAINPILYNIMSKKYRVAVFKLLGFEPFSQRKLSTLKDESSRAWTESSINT

Structure (SMILES)	Ki (Ghrelin receptor) [nM]	Kb [1] [nM]	E/Emax [2] [%]	Cmax [3] [nM]	also measured
Cc1ccccc1-c1nc2ccccc2c(=O)n1CC1CCCN(C(C)C)C1 (centres undefined)	1200	–	–	–	–
CCN1CCC[C@@H](Cn2c(-c3ccccc3C)nc3ccc(OC(F)(F)F)cc3c2=O)C1	95	–	–	–	–
Cc1ccccc1-c1nc2ccc(Oc3ccc(F)cc3)cc2c(=O)n1C[C@H]1CCCN(C(C)C)C1 (stereo in doubt; 36)	–	0.19	22	–	–
CCN1CCCC(Cn2c(-c3ccccc3C)nc3ccc(-c4ccc(Cl)cc4)cc3c2=O)C1 (centres undefined) [listing 1 of 2 here]	–	3.2	12	–	–
Cc1ccccc1-c1nc2ccc(Oc3ccc(F)cc3)cc2c(=O)n1C[C@@H]1CCCN(C(C)C)C1	47	–	–	–	–
CC(C)c1nc2ccc(-c3ccc(Cl)cc3)cc2c(=O)n1C[C@H]1CCCN(C(C)C)C1	45	77	0	290	solubility [4]: 60 µM (≈ 26.3 µg/mL); IC50 (Cytochrome P450 2D6): 6300 nM; Ki [5]: > 1000 nM
CCN1CCC[C@H](Cn2c(-c3ccccc3C)nc3ccc(OC(F)(F)F)cc3c2=O)C1	16	–	–	–	–
CCN1CCCC(Cn2c(-c3ccccc3OC)nc3cc(-c4ccc(Cl)cc4)ccc3c2=O)C1 (centres undefined)	> 10000	–	–	–	–
CC(C)N1CCC[C@H](Cn2cnc3ccc(-c4ccc(Cl)cc4)cc3c2=O)C1	440	–	–	200	IC50 (Cytochrome P450 2D6): 200 nM; Ki [5]: > 1000 nM
CC(C)c1nc2ccc(-c3ccccc3Cl)cc2c(=O)n1C[C@H]1CCCN(C(C)C)C1	127	–	–	–	–
Cc1nc2ccc(-c3ccc(Cl)cc3)cc2c(=O)n1C[C@H]1CCCN(C(C)C)C1	110	–	0	–	solubility [4]: 125 µM (≈ 51.2 µg/mL); IC50 (Cytochrome P450 2D6): 9600 nM; Ki [5]: > 1000 nM
CCN1CCC[C@H](Cn2c(C(C)C)nc3ccc(-c4ccc(F)cc4)cc3c2=O)C1	40	–	–	–	–
CCCCN(C)c1ccc2nc(-c3ccccc3OC)n(CC3CCCNC3)c(=O)c2c1 (centres undefined)	36	–	–	–	–

More lines, in order of falling Ki (Ghrelin receptor), values ahead:

Ki (Ghrelin receptor) [nM]	Kb [1] [nM]	E/Emax [2] [%]	Cmax [3] [nM]	Structure (SMILES)	also measured
16	14	-9	100	Cc1ccccc1-c1nc2ccc(-c3ccc(Cl)cc3)cc2c(=O)n1CC1CCCN(CCF)C1 (centres undefined)	–
7	13	12	20	Cc1ccccc1-c1nc2ccc(-c3ccc(Cl)cc3)cc2c(=O)n1CC1CCCNC1 (centres undefined)	–
4	7.6	-5	210	CC(C)c1nc2ccc(Oc3ccc(F)cc3)cc2c(=O)n1C[C@H]1CCCN(C(C)C)C1	solubility [4]: 100 µM (≈ 43.8 µg/mL); IC50 (Cytochrome P450 2D6): 7200 nM; Ki [5]: > 1000 nM
1.8	–	–	120	CCN1CCCC(Cn2c(-c3ccccc3C)nc3ccc(-c4ccc(Cl)cc4)cc3c2=O)C1 (centres undefined) [listing 2 of 2 here]	–
0.9	–	–	–	Cc1ccccc1-c1nc2ccc(Oc3ccc(F)cc3)cc2c(=O)n1C[C@H]1CCCN(C(C)C)C1 (stereo in doubt; (S)-35)	–
0.9	–	92	40	Cc1ccccc1-c1nc2ccc(Oc3ccc(F)cc3)cc2c(=O)n1CC1CCCNC1 (centres undefined)	EC50 [2]: 6.5 nM
0.47	0.97	23	310	Cc1ccccc1-c1nc2ccc(Oc3ccc(F)cc3)cc2c(=O)n1CC1CCCN(C(C)C)C1 (centres undefined)	–
